Experimental data reported in ChEMBL document CHEMBL1126618, “Epoxysuccinyl dipeptides as selective inhibitors of cathepsin B” (J Med Chem, 1993).

Tests used:
[1] = species on record: Rattus norvegicus; test: Second order rate constant for inactivation of rat cathepsin B; settings: in vitro
How it was run: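 Recombinant rat cathepsin B expressed in yeast, activated 15 min on ice in buffer containing 1 mM DTT. Continuous assay at pH 6.0: 50 mM phosphate, 200 mM NaCl, 5 mM EDTA, 10% v/v acetonitrile, 0.5 mM DTT. Substrate CbzPheArgMCA; fluorescence (ex 380, em 440 nm) followed until complete inactivation (typically 5–30 min) to obtain first-order kobs.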

[2] = ratio of cathepsin B/papain
How it was run: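 Both enzymes were run in a continuous CbzPheArgMCA fluorescence assay in 50 mM phosphate, 200 mM NaCl, 5 mM EDTA and 10% acetonitrile. Recombinant rat cathepsin B was run at pH 6.0 with 0.5 mM DTT. Papain was run at pH 6.5. In each case kobs was followed until complete inactivation.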

[3] = target: papain (Carica papaya) (UniProt P00784); test: Second order rate constant for inactivation of papain; settings: in vitro

kinact/Ki [1]	Ratio [2]	kinact/Ki [3]	Structure (SMILES)
206 M⁻¹ s⁻¹	0.1	2070 M⁻¹ s⁻¹	CC(C)CNC(=O)[C@H]1O[C@H]1C(=O)N[C@@H](CC(C)C)C(=O)N1CCC[C@H]1C(=O)OCc1ccccc1
2200 M⁻¹ s⁻¹	0.07	30000 M⁻¹ s⁻¹	CC(C)C[C@H](NC(=O)[C@@H]1O[C@@H]1C(=O)O)C(=O)N1CCC[C@H]1C(=O)O
13800 M⁻¹ s⁻¹	18	760 M⁻¹ s⁻¹	CCOC(=O)[C@H]1O[C@H]1C(=O)N[C@@H](CC(C)C)C(=O)N1CCC[C@H]1C(=O)O
52000 M⁻¹ s⁻¹	93	558 M⁻¹ s⁻¹	CC(C)CNC(=O)[C@H]1O[C@H]1C(=O)N[C@@H](CC(C)C)C(=O)N1CCC[C@H]1C(=O)O
30 M⁻¹ s⁻¹	0.3	110 M⁻¹ s⁻¹	CCOC(=O)[C@H]1O[C@H]1C(=O)N[C@@H](CC(C)C)C(=O)N1CCC[C@H]1C(=O)OCc1ccccc1
8700 M⁻¹ s⁻¹	0.05	176000 M⁻¹ s⁻¹	CC(C)C[C@H](NC(=O)[C@@H]1O[C@@H]1C(=O)O)C(=O)N1CCC[C@H]1C(=O)OCc1ccccc1
